Source: ChEMBL document CHEMBL4316631, “Anti-inflammatory Potential of Saponins from Aster tataricus via NF-κB/MAPK Activation” (J Nat Prod, 2019)
pIC50: −log10 of the molar value.

Legend:
RAW264.7 [1] = assay: Anti-inflammatory activity in mouse RAW264.7 cells assessed as inhibition of LPS-induced nitric oxide production preincubated for 30 mins followed by LPS-stimulation and measured after 24 hrs by Griess assay; format: functional, cell-based
Method in brief: (§1)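 RAW 264.7 macrophages stimulated with LPS; NO release quantified. Single-point screen at 50 μM; IC50 derived by nonlinear regression of sigmoidal dose–response curve, reported with 95% confidence intervals. Dexamethasone as positive control.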

RAW264.7 [2] = assay: Cytotoxicity against mouse RAW264.7 cells assessed as reduction in cell viability at >50 uM measured after 24 hrs by MTT assay; format: cell-based; conditions: raw264.7, 24 h
RAW264.7 [3] = assay: Anti-inflammatory activity in mouse RAW264.7 cells assessed as inhibition of LPS-induced nitric oxide production at 50 uM preincubated for 30 mins followed by LPS-stimulation and measured after 24 hrs by Griess assay relative to control; format: functional; method in brief: as §1

SMILES	pIC50 (RAW264.7 [1])	Activity (RAW264.7 [2])	inhibition at 50 µM (RAW264.7 [3])
C[C@@H]1O[C@@H](O[C@@H]2[C@@H](O)[C@H](O[C@@H]3[C@@H](O[C@@H]4OC[C@](O)(CO)[C@H]4O)[C@@H](O)[C@H](O[C@H]4[C@H](OC(=O)[C@]56CCC(C)(C)C[C@H]5C5=CC[C@@H]7[C@@]8(C)C[C@H](O)[C@H](O[C@@H]9O[C@H](CO[C@@H]%10OC[C@H](O)[C@H](O)[C@H]%10O)[C@@H](O)[C@H](O)[C@H]9O)C(C)(C)[C@@H]8CC[C@@]7(C)[C@]5(C)C[C@H]6O)OC[C@@H](O)[C@@H]4O)O[C@H]3C)OC[C@@H]2O)[C@H](O)[C@H](O)[C@H]1O	5.57	–	> 50%
C[C@@H]1O[C@@H](O[C@H]2[C@H](OC(=O)[C@]34CCC(C)(C)C[C@H]3C3=CC[C@@H]5[C@@]6(C)CC[C@H](O[C@@H]7O[C@H](CO[C@@H]8OC[C@H](O)[C@H](O)[C@H]8O)[C@@H](O)[C@H](O)[C@H]7O)C(C)(C)[C@@H]6CC[C@@]5(C)[C@]3(C)C[C@H]4O)OC[C@@H](O)[C@@H]2O)[C@H](O)[C@H](O)[C@H]1O[C@@H]1OC[C@H](O)[C@H](O[C@@H]2OC[C@@H](O)[C@H](O)[C@H]2O)[C@H]1O	5.68	–	> 50%
C[C@@H]1O[C@@H](O[C@@H]2[C@@H](O[C@@H]3O[C@@H](C)[C@H](O[C@@H]4OC[C@@H](O)[C@H](O)[C@H]4O)[C@@H](O[C@@H]4OC[C@](O)(CO)[C@H]4O)[C@H]3O)[C@H](OC(=O)[C@]34CCC(C)(C)C[C@H]3C3=CC[C@@H]5[C@@]6(C)C[C@H](O)[C@H](O[C@@H]7O[C@H](CO[C@@H]8OC[C@H](O)[C@H](O)[C@H]8O)[C@@H](O)[C@H](O)[C@H]7O)C(C)(C)[C@@H]6CC[C@@]5(C)[C@]3(C)CC4)OC[C@H]2O)[C@H](O)[C@H](O)[C@H]1O	4.38	–	> 50%

Further lines, with some results ahead:

pIC50 (RAW264.7 [1])	SMILES	Activity (RAW264.7 [2])	inhibition at 50 µM (RAW264.7 [3])
< 4.30	CC1(C)CC[C@]2(C(=O)O[C@@H]3OC[C@@H](O)[C@H](O)[C@H]3O)[C@H](O)C[C@]3(C)C(=CC[C@@H]4[C@@]5(C)C[C@H](O)[C@H](O[C@@H]6O[C@H](CO[C@@H]7OC[C@H](O)[C@H](O)[C@H]7O)[C@@H](O)[C@H](O)[C@H]6O)C(C)(C)[C@@H]5CC[C@]43C)[C@@H]2C1	Non-Toxic	–
8.00	C[C@@H]1C[C@H]2[C@@H]3CCC4=CC(=O)C=C[C@]4(C)[C@@]3(F)[C@@H](O)C[C@]2(C)[C@@]1(O)C(=O)CO [DEXAMETHASONE]	–	–
< 4.30	CC1(C)CC[C@]2(C(=O)O)[C@H](O)C[C@]3(C)C(=CC[C@@H]4[C@@]5(C)C[C@H](O)[C@H](O[C@@H]6O[C@H](CO[C@@H]7OC[C@H](O)[C@H](O)[C@H]7O)[C@@H](O)[C@H](O)[C@H]6O)C(C)(C)[C@@H]5CC[C@]43C)[C@@H]2C1	Non-Toxic	–
< 4.30	C[C@@H]1O[C@@H](O[C@H]2[C@H](OC(=O)[C@]34CCC(C)(C)C[C@H]3C3=CC[C@@H]5[C@@]6(C)C[C@H](O)[C@H](O[C@@H]7O[C@H](CO[C@@H]8OC[C@H](O)[C@H](O)[C@H]8O)[C@@H](O)[C@H](O)[C@H]7O)C(C)(C)[C@@H]6CC[C@@]5(C)[C@]3(C)CC4)OC[C@@H](O)[C@@H]2O)[C@H](O)[C@H](O[C@@H]2OC[C@](O)(CO)[C@H]2O)[C@H]1O[C@@H]1OC[C@@H](O)[C@H](O)[C@H]1O	Non-Toxic	–
